Experimental data reported in ChEMBL document CHEMBL1152552, “Death receptor 5 promoter-enhancing compounds isolated from Catimbium speciosum and their enhancement effect on TRAIL-induced apoptosis” (Bioorg Med Chem, 2009).
The source made the active and inactive calls. The calls are words filed in the database; no cut-off is given here.

Legend:
[1] = molecular target: Tumor necrosis factor receptor superfamily member 10B (Homo sapiens) (UniProt O14763); assay: Induction of DR5 receptor promotor activity in human DLD1 cells co-transfected with Sac1 at 39 uM after 24 hrs by luciferase assay; format: cell-based; settings: DLD-1
[2] = molecular target: Tumor necrosis factor receptor superfamily member 10B (Homo sapiens) (UniProt O14763); assay: Induction of DR5 receptor promotor activity in human DLD1 cells co-transfected with Sac1 at 43.9 uM after 24 hrs by luciferase assay; format: cell-based; settings: DLD-1
DLD-1 [3] = assay: Induction of apoptosis in TRAIL-resistant human DLD1 cells assessed as accumulation in sub-G1 phase at 18.5 uM after 24 hrs using annexin-V-FITC/propidium iodide staining by flow cytometry in presence of TRAIL/caspase 9 inhibitor; format: functional, cell-based
Summary of the method: (§1)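 DLD1/TR cells incubated 24 h with 18.5 uM test agent and 100 ng/mL TRAIL, plus either caspase-8 inhibitor z-IETD-fmk at 25 uM or caspase-9 inhibitor z-LEHD-fmk at 20 uM. Ethanol-fixed, PI/RNase stained, sub-G1 fraction read by flow cytometry (at least 20,000 events). Run in triplicate.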

DLD-1 [4] = assay: Decrease in Bcl-xL mRNA expression in human DLD1 cells co-transfected with Sac1 cells at 18.5 uM after 24 hrs by RT-PCR analysis; format: functional, cell-based
DLD-1 [5] = assay: Increase in CHOP mRNA expression in human DLD1 cells co-transfected with Sac1 cells; format: functional, cell-based
DLD-1 [6] = assay: Induction of DR5 gene expression in human DLD1 cells co-transfected with Sac1 cells at 18.5 uM after 24 hrs by RT-PCR analysis
AGS [7] = assay: Induction of apoptosis in TRAIL-resistant human AGS cells assessed as late apoptotic cells at 18.5 uM after 24 hrs using annexin-V-FITC/propidium iodide staining by flow cytometry in presence of TRAIL; format: functional
DLD-1 [8] = assay: Decrease in Bcl-xL protein expression in human DLD1 cells co-transfected with Sac1 cells after 24 hrs by Western blot analysis; format: functional, cell-based
Summary of the method: (§2)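 Lysates of DLD1/TR cells treated 24 h (procaspase-8 after combined TRAIL exposure). Equal protein resolved by SDS-PAGE: 15% for Bcl-xL, 12.5% for DR5, 10% for caspase-8. Transferred to PVDF and probed 1 h at room temperature with primary antibody, then HRP secondary 1 h. Chemiluminescent detection with β-actin as loading control.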

DLD-1 [9] = assay: Induction of apoptosis in TRAIL-resistant human DLD1 cells assessed as accumulation in sub-G1 phase at 18.5 uM after 24 hrs using annexin-V-FITC/propidium iodide staining by flow cytometry in presence of TRAIL; format: functional
DLD-1 [10] = assay: Induction of apoptosis in TRAIL-resistant human DLD1 cells assessed as early apoptotic cells at 9.3 uM after 24 hrs using annexin-V-FITC/propidium iodide staining by flow cytometry in presence of TRAIL; format: functional
DLD-1 [11] = assay: Induction of DR5 protein expression in human DLD1 cells co-transfected with Sac1 cells after 24 hrs by Western blot analysis; format: functional, cell-based; summary of the method: as §2
AGS [12] = assay: Induction of apoptosis in TRAIL-resistant human AGS cells assessed as early apoptotic cells at 18.5 uM after 24 hrs using annexin-V-FITC/propidium iodide staining by flow cytometry in presence of TRAIL; format: functional
DLD-1 [13] = assay: Induction of apoptosis in TRAIL-resistant human DLD1 cells assessed as accumulation in sub-G1 phase at 18.5 uM after 24 hrs using annexin-V-FITC/propidium iodide staining by flow cytometry in presence of TRAIL/z-IETD-fmk caspase 8 inhibitor; format: functional, cell-based; summary of the method: as §1
DLD-1 [14] = assay: Induction of apoptosis in TRAIL-resistant human DLD1 cells assessed as accumulation in sub-G1 phase after 24 hrs using annexin-V-FITC/propidium iodide staining by flow cytometry; format: functional
[15] = molecular target: Tumor necrosis factor receptor superfamily member 10B (Homo sapiens) (UniProt O14763); assay: Induction of DR5 receptor promotor activity in human DLD1 cells co-transfected with Sac1 cells at 18.5 uM after 24 hrs by luciferase assay; format: cell-based
DLD-1 [16] = assay: Induction of apoptosis in TRAIL-resistant human DLD1 cells assessed as late apoptotic cells at 18.5 uM after 24 hrs using annexin-V-FITC/propidium iodide staining by flow cytometry in presence of TRAIL; format: functional
DLD-1 [17] = assay: Decrease in Bcl-xL mRNA expression in human DLD1 cells co-transfected with Sac1 cells at 9.3 uM after 24 hrs by RT-PCR analysis; format: functional, cell-based
DLD-1 [18] = assay: Cytotoxicity against human DLD1 cells co-transfected with Sac1 after 24 hrs; format: functional, cell-based; settings: DLD-1, 24 h
DLD-1 [19] = assay: Decrease in procaspase 8 in TRAIL-resistant human DLD1 cells co-transfected with Sac1 cells at 18.5 uM by Western blot analysis in presence of TRAIL; format: functional, cell-based; summary of the method: as §2
DLD-1 [20] = assay: Induction of apoptosis in TRAIL-resistant human DLD1 cells assessed as accumulation in sub-G1 phase at 9.3 uM after 24 hrs using annexin-V-FITC/propidium iodide staining by flow cytometry in presence of TRAIL; format: functional
DLD-1 [21] = assay: Induction of apoptosis in TRAIL-resistant human DLD1 cells assessed as early apoptotic cells at 18.5 uM after 24 hrs using annexin-V-FITC/propidium iodide staining by flow cytometry in presence of TRAIL; format: functional
AGS [22] = assay: Induction of apoptosis in TRAIL-resistant human AGS cells assessed as early apoptotic cells at 9.3 uM after 24 hrs using annexin-V-FITC/propidium iodide staining by flow cytometry in presence of TRAIL; format: functional
DLD-1 [23] = assay: Activation of caspase 3 in TRAIL-resistant human DLD1 cells co-transfected with Sac1 cells by luminescent assay in presence of TRAIL; format: functional, cell-based
Summary of the method: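 Cells exposed 24 h to 4.6, 9.3 or 18.5 uM test agent and/or 100 ng/mL TRAIL, harvested and lysed. Lysate incubated with luminogenic z-DEVD-aminoluciferin substrate (Caspase-Glo 3/7) for 1 h at room temperature; luminescence read on a luminometer.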

DLD-1 [24] = assay: Induction of apoptosis in TRAIL-resistant human DLD1 cells assessed as accumulation in sub-G1 phase at 18.5 uM after 24 hrs using annexin-V-FITC/propidium iodide staining by flow cytometry in presence of TRAIL/human recombinant DR5/Fc chimera protein; format: functional, cell-based
Summary of the method: (§3)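 DLD1/TR cells incubated 24 h with 18.5 uM test agent and 100 ng/mL TRAIL, plus 2.5 ug/mL human recombinant DR5/Fc or DR4/Fc chimera. Ethanol-fixed, PI/RNase stained, sub-G1 fraction read by flow cytometry (at least 20,000 events). Run in triplicate.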

DLD-1 [25] = assay: Induction of apoptosis in TRAIL-resistant human DLD1 cells assessed as accumulation in sub-G1 phase at 18.5 uM after 24 hrs using annexin-V-FITC/propidium iodide staining by flow cytometry in presence of TRAIL/human recombinant DR4/Fc chimera protein; format: functional, cell-based; summary of the method: as §3
DLD-1 [26] = assay: Induction of apoptosis in TRAIL-resistant human DLD1 cells assessed as late apoptotic cells at 9.3 uM after 24 hrs using annexin-V-FITC/propidium iodide staining by flow cytometry in presence of TRAIL; format: functional
AGS [27] = assay: Induction of apoptosis in TRAIL-resistant human AGS cells assessed as late apoptotic cells at 9.3 uM after 24 hrs using annexin-V-FITC/propidium iodide staining by flow cytometry in presence of TRAIL; format: functional
DLD-1 [28] = assay: Induction of DR5 gene expression in human DLD1 cells co-transfected with Sac1 cells at 9.3 uM after 24 hrs by RT-PCR analysis; format: functional
DLD-1 [29] = assay: Induction of DR4 gene expression in human DLD1 cells co-transfected with Sac1 cells after 24 hrs by RT-PCR analysis; format: functional, cell-based

Tumor necrosis factor receptor superfamily member 10B (Homo sapiens), sequence (O14763 whole entry): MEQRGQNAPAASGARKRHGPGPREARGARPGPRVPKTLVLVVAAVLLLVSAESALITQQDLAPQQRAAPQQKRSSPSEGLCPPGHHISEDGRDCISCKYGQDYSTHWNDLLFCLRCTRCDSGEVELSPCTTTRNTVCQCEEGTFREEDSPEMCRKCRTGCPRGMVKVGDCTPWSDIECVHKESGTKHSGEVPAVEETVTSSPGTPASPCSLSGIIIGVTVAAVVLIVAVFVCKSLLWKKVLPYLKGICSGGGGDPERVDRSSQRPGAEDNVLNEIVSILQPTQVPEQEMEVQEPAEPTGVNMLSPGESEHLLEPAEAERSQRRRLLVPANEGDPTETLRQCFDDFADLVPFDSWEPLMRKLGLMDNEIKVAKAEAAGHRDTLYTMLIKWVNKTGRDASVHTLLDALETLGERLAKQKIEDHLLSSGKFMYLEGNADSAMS

Q: O=C1C[C@@H](c2ccccc2)Oc2cc(O)cc(O)c21 was tested. Which fold change (FC) [1] did it give?
A: 2.5

Q: Which fold change (FC) [2] does the source give for COc1cc(/C=C/c2ccccc2)oc(=O)c1 here?
A: 2.5

Q: COc1cc(O)cc(O)c1C(=O)/C=C/c1ccccc1 [CARDAMOMIN] was tested. Which Activity (DLD-1 [3]) did it give?
A: inactive

Q: And the Activity (DLD-1 [4])?
A: Active

Q: And the Activity (DLD-1 [5])?
A: Dose-dependent effect

Q: What about the “fold change (FC)” value (DLD-1 [6]) of the same compound?
A: 4.1

Q: And the Activity (AGS [7])?
A: 5%

Q: And the Activity (DLD-1 [8])?
A: Dose-dependent effect

Q: What about the Activity (DLD-1 [9]) of the same compound?
A: 55.8%

Q: And the Activity (DLD-1 [10])?
A: 14.1%

Q: What about the Activity (DLD-1 [11]) of the same compound?
A: Dose-dependent effect

Q: What about the Activity (AGS [12]) of the same compound?
A: 30.2%

Q: What about the Activity (DLD-1 [13]) of the same compound?
A: inactive

Q: What about the Activity (DLD-1 [14]) of the same compound?
A: 15.5%

Q: And the fold change (FC) [15]?
A: 4.1

Q: And the Activity (DLD-1 [16])?
A: 20.5%

Q: And the Activity (DLD-1 [17])?
A: Active

Q: And the IC50 (DLD-1 [18])?
A: 41.8 µM

Q: And the Activity (DLD-1 [19])?
A: Active

Q: What about the Activity (DLD-1 [20]) of the same compound?
A: 41.9%

Q: What about the Activity (DLD-1 [21]) of the same compound?
A: 26.7%

Q: And the Activity (AGS [22])?
A: 15%

Q: And the Activity (DLD-1 [23])?
A: Dose-dependent effect

Q: What about the Activity (DLD-1 [24]) of the same compound?
A: Active

Q: What about the Activity (DLD-1 [25]) of the same compound?
A: inactive

Q: What about the Activity (DLD-1 [26]) of the same compound?
A: 14.3%

Q: What about the Activity (AGS [27]) of the same compound?
A: 3%

Q: What about the “fold change (FC)” value (DLD-1 [28]) of the same compound?
A: 2

Q: What about the Activity (DLD-1 [29]) of the same compound?
A: Dose-dependent effect
